PfGluPho inh: PfG6PD (Plasmodium falciparum) enzyme inhibition | PfGluPho enzyme, NADPH resazurin-diaphorase fluorescence | inhibition, % at 20 µM | actives 0.78% (n = 350,000);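 active means inhibition reaching at least a set limit at 20 µM in the primary screen, cut at about 59% in these data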;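 further: 0% = DMSO wells with substrate and 100% = DMSO wells lacking glucose-6-phosphate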
DTT redox prof: compounds producing H2O2 with reducing agent – biochemical, NIH compound library profiling, artefact control for MLSCN library redox annotation, primary screen; activation, % at 10 µM; DTT-dependent redox cycling H2O2, phenol red/HRP absorbance; 100% = 100 µM peroxide control, 0% = buffer; actives 0.03% (n = 200,000); AID 878;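 active means activation of at least 50% relative to the plate's high and low controls in the primary single-dose screen; inactive means activation below 50%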;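 further: compound incubated with DTT at 0.8 mM final as the reducing agent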
Diaphorase inh: inhibits diaphorase or chemically oxidizes, flagging diaphorase assay artifacts | diaphorase resazurin-to-resorufin fluorescence, NADH, 16 min; bacterial (C. kluyveri) enzyme, not human | inhibition, % at 20 µM | actives 0.69% (n = 190,000) | AID 1217;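 active means primary screen inhibition at 20 µM above a set limit, cut at about 50% in these data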;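 further: plate controls were DMSO with full reaction for no effect and wells lacking NADH for full effect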
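System: Diaphorase enzyme from Clostridium kluyveri | Amount: Enzyme working solution with 0.14 U/mL diaphorase | Benchmarks: No-NADH positive control and DMSO neutral control | Signal: Fluorescence of resorufin formed from resazurin, Ex 544/Em 590 nm | Schedule: 16-min room-temperature incubation before reading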
G6PDH counter: inhibits Leuconostoc G6PDH, flagging false hits in G6PDH-based assays | Purified L. mesenteroides G6PDH, diaphorase/resazurin coupled fluorescence, 45 min | inhibition, % at 5 µM | actives 0.12% (n = 200,000) | AID 1020
L major viab: inhibitors of Leishmania major promastigote growth. inhibition, % at 10 µM. AID 1063. actives 9% (n = 200,000). Leishmania major promastigotes, resazurin fluorescence viability;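 further: promastigotes grown with compound for 44 hours at 28 °C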
Diaph act CS: activates diaphorase or chemically reduces, flagging diaphorase assay artifacts; Diaphorase/resazurin coupled assay, resorufin fluorescence, 16 min; active compounds read high; 1 = vehicle wells, 0 = NADH-free wells; activation factor at 20 µM; actives 0.005% (n = 190,000); AID 1229;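 active means diaphorase activity raised at least twofold by the compound at 20 µM; inactive means activation factor below 2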
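Test system: Clostridium kluyveri diaphorase, purified enzyme. Buffer or medium: 50 mM HEPES pH 7.4 buffer plus MgCl2 and Tween 20. Also added: 0.114 mM NADH and 0.1 mM resazurin, final amounts. Dosing: compound 20 µM once, DMSO 1%. Schedule: 16 min enzyme reaction, ambient temperature. Detection: fluorescence of resorufin, 544 nm excitation, 590 nm emission.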
The depositor's hits bear a star; / = no result shown. Many of the other results were omitted from the sample, so hits are more common in it than they were. Unless noted, no stated cut-off is given here; in the data, active means inhibition above about 50%; inactive means the rest.

SMILES | PfGluPho inh | DTT redox prof | Diaphorase inh | G6PDH counter | L major viab | Diaph act CS
CCC(C)(C)n1nnnc1C(c1cccnc1)N1CCN(c2cccc(C(F)(F)F)c2)CC1 (stereo not given) | 5 | -2 | 11 | 9 | 95* | 0.9
N#CCSc1nc2sc3c(c2c(=O)n1C1CCCCC1)CCCC3 | 16 | -3 | 31 | 4 | 56* | 0.7
O=C(c1cccs1)N1N=C(c2ccc(O)cc2)CC1c1ccccc1 (stereo not given) | 10 | 0 | 14 | -3 | 64* | 0.9
Cc1ccc(OCc2cc(C(=O)N(C)Cc3cnn(-c4ccccc4C)c3)no2)cn1 | -1 | / | / | / | / | /
CCN1C(=O)[C@@H]2C(C(=O)c3cnccn3)=NN[C@@H]2C1=O | -12 | / | / | / | / | /
CC1(C)Cc2ccccc2C(NNC(=O)c2ccccc2)=N1 | -5 | 0 | 4 | 4 | -4 | 1
COc1cccc(Nc2nc(-c3cccs3)nc3ccccc23)c1 | 24 | 0 | 26 | 17 | 99* | 0.7

Screens as filed in PubChem BioAssay.
